Laboratory results from ChEMBL document CHEMBL1147901, “Anticancer, neuroprotective activities and computational studies of 2-amino-1,3,4-thiadiazole based compound” (Bioorg Med Chem, 2007).
Active and inactive are the calls of the source.

Assays:
[1] = system: C6; assay: Antiproliferative activity against rat glioma C6 cells assessed as decreased cell division after 48 hrs; assay type: functional, cell-based; conditions: C6, 48 h
Method in brief: (§1)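 BrdU ELISA. Cells seeded at 2 × 10^4 (A549) or 1 × 10^4 (C6) per well. Next day, fresh medium containing serial dilutions (5–50 µM) was added for 48 h. Cells were then labelled with 10 µM BrdU for 2 h, fixed/denatured 30 min, probed with peroxidase anti-BrdU and developed with TMB. Stopped with 1 M H2SO4, A450. Mean normalized OD ±SEM of 5–8 trials, linear regression.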

[2] = system: A549; assay: Antiproliferative activity against human A549 cells assessed as decreased cell division after 48 hrs; assay type: functional, cell-based; conditions: A549, 48 h; method in brief: as §1
[3] = system: HT-29; assay: Antiproliferative activity against human HT29 cells at 5 uM after 96 hrs by MTT assay; assay type: functional, cell-based; conditions: HT-29, 96 h
Method in brief: (§2)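 MTT viability. Seeded per well at 0.5 × 10^4 (C6), 1 × 10^4 (TE671, A549) or 3 × 10^4 (HT-29, SK-N-AS). Next day exposed to serial dilutions (5–100 µM) in fresh medium with 10% FBS at 37 °C, 5% CO2 for 96 h. MTT (5 mg/mL) for 4 h, formazan dissolved overnight in 10% SDS/0.01 N HCl, A570. Threshold concentration giving antiproliferative effect recorded.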

[4] = system: C6; assay: Antiproliferative activity against rat glioma C6 cells at 25 uM after 96 hrs by MTT assay; assay type: functional, cell-based; conditions: C6, 96 h; method in brief: as §2
[5] = system: TE-671; assay: Antiproliferative activity against human TE671 cells at 10 uM after 96 hrs by MTT assay; assay type: functional, cell-based; conditions: TE-671, 96 h; method in brief: as §2
[6] = system: SK-N-AS; assay: Antiproliferative activity against human SK-N-AS cells at 25 uM after 96 hrs by MTT assay; assay type: functional, cell-based; method in brief: as §2
[7] = species: Rattus norvegicus; assay: Neuroprotective activity against serum deprivation induced neurotoxicity in rat cortical neurons; assay type: functional
Method in brief: (§3)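 Cortical neurons from E18 Wistar rat fetuses, plated at 5 × 10^5 cells/mL on poly-L-lysine in B-27/Neurobasal medium and grown to 14 days. Insult was glutamate (500 µM) or serum deprivation (Neurobasal without B-27), alone or with 10 or 25 µM compound, for 48 h. MTT read-out as mean normalized OD ±SEM of 4–8 trials.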

[8] = species: Rattus norvegicus; assay: Neuroprotective activity against glutamate-induced neurotoxicity in rat cortical neurons; assay type: functional; method in brief: as §3
[9] = system: C6; assay: Inhibition of rat glioma C6 cell migration at 5 uM after 24 hrs; assay type: functional, cell-based
Method in brief: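 Scratch-wound assay. 1 × 10^6 C6 cells were plated per 4-cm dish. Next day the monolayer was scratched with a pipette tip and rinsed twice with PBS. Fresh medium alone or with 5 µM compound for 24 h, then May-Grünwald–Giemsa staining. Cells migrated into the wound were counted on micrographs as mean per field ±SEM over 50 wound areas from four micrographs; Student's t test.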

[10] = system: A549; assay: Antiproliferative activity against human A549 cells at 10 uM after 96 hrs by MTT assay; assay type: functional, cell-based; conditions: A549, 96 h; method in brief: as §2

IC50 [2]: 13.7 µM
IC50 [3]: 33.1 µM
IC50 [6]: 54.7 µM
IC50 [10]: 22.8 µM
Structure (SMILES): Oc1ccc(-c2nnc(Nc3ccc(F)cc3)s2)c(O)c1
IC50 [1]: 23.5 µM
IC50 [4]: 27.3 µM
IC50 [5]: 26 µM
Activity [7]: Dose-dependent effect
Activity [8]: Dose-dependent effect
Activity [9]: Active
